The values below come from ChEMBL document CHEMBL3396947, “Synthesis and biological evaluation of phosphoramidate prodrugs of two analogues of 2-deoxy-d-ribose-1-phosphate directed to the discovery of two carbasugars as new potential anti-HIV leads” (Bioorg Med Chem, 2015).

Active and inactive are the calls of the source. No cut-off for these calls is given here.

One data set concerns Human alphaherpesvirus 1. Put plainly: Antiviral activity against HSV1 infected in HEL cells at 100 uM. The class given is functional, organism-based.
The subject of the next data set is Human respirovirus 3. Kind of data set: Antiviral activity against Parainfluenza virus 3 infected in African green monkey Vero cells at 100 uM. The data set is classed as functional, organism-based.
In the next data set the test system is Sindbis virus. Put plainly: Antiviral activity against Sindbis virus infected in African green monkey Vero cells at 100 uM. The data set is classed as functional, organism-based.
The next data set deals with Human alphaherpesvirus 2. Put plainly: Antiviral activity against HSV2 infected in HEL cells at 100 uM. The data set is classed as functional, organism-based.
Data set [1] deals with Influenza A virus. Kind of data set: Antiviral activity against Influenza A virus H1N1 infected in MDCK cells at 100 uM. The class given is functional, organism-based.
In data set [2] the test system is Vesicular stomatitis virus. Kind of data set: Antiviral activity against Vesicular stomatitis virus infected in human HeLa cells at 100 uM. The class given is functional, organism-based.
A further data set relates to Coxsackievirus. Kind of data set: Antiviral activity against Coxsackievirus B4 infected in human HeLa cells at 100 uM. The class given is functional, organism-based.
In a further data set the test system is HeLa. Kind of data set: Cytotoxicity against human HeLa cells after 96 hrs by coulter counter analysis. The data set is classed as cell-based. The essentials: (§1)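 Tumour cells, (5–7.5) × 10⁴ per well, were grown with graded compound amounts at 37 °C in humidified CO₂. Growth time was 48 h for L1210, 72 h for CEM and 96 h for HeLa. Cells were then counted with a Coulter counter. IC50 was the concentration reducing cell proliferation by 50%.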

Data set [3] deals with Mammalian orthoreovirus 1. Kind of data set: Antiviral activity against Reovirus-1 infected in African green monkey Vero cells at 100 uM. The class given is functional, cell-based.
The test system of a further data set is Felid alphaherpesvirus 1. Put plainly: Antiviral activity against Feline herpesvirus infected in CRFK cells at 100 uM. The class given is functional, organism-based.
For another data set, the system named is Vaccinia virus. Kind of data set: Antiviral activity against Vaccinia virus infected in HEL cells at 100 uM. As to conditions: Orthopoxvirus vaccinia. The class given is functional, organism-based.
The test system of another data set is CCRF-CEM. Kind of data set: (§2) Cytotoxicity against human CEM cells after 72 hrs by coulter counter analysis. As to conditions: 72 h; for IC50: Homo sapiens, CCRF-CEM; for CC50: human, ccrf-cem. The class given is cell-based. The essentials: as §1
The next data set concerns L1210. Kind of data set: Cytotoxicity against mouse L1210 cells after 48 hrs by coulter counter analysis. The class given is cell-based. As to conditions: L1210, 48 h. The essentials: as §1
Data set [4] deals with Human immunodeficiency virus 2. Kind of data set: Antiviral activity against HIV2 ROD infected in human MT4 cells assessed as reduction of virus-induced cytopathogenicity after 4 to 5 days by trypan blue dye exclusion method. The class given is functional, organism-based. As to conditions: Human immunodeficiency virus 2, ISOLATE ROD. The essentials:
(§3)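 MT-4 cells (~3 × 10⁵ cells/mL) were infected with 100 CCID50/mL of HIV and cultured with compound dilutions for 4–5 days at 37 °C in humidified CO₂. Viable cells were counted by trypan blue dye exclusion. EC50 was the concentration giving 50% inhibition of the HIV-induced cytopathic effect.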

Data set [5] deals with Influenza A virus. Kind of data set: Antiviral activity against Influenza A virus H3N2 infected in MDCK cells at 100 uM. The data set is classed as functional, organism-based.
A further data set concerns Punta Toro virus. Kind of data set: Antiviral activity against Punta Toro virus infected in African green monkey Vero cells at 100 uM. The class given is functional, organism-based.
The test system of data set [6] is Human immunodeficiency virus 2. Kind of data set: Antiviral activity against HIV2 ROD infected in human CEM cells assessed as reduction of virus-induced cytopathogenicity after 4 to 5 days by trypan blue dye exclusion method. The data set is classed as functional, organism-based. As to conditions: Human immunodeficiency virus 2, ISOLATE ROD, CCRF-CEM.
The subject of data set [7] is Human immunodeficiency virus 1. Kind of data set: Antiviral activity against HIV1 NL4.3 infected in human MT4 cells assessed as reduction of virus-induced cytopathogenicity after 4 to 5 days by trypan blue dye exclusion method. The class given is functional, organism-based. As to conditions: Human immunodeficiency virus 1, NL4.3, MT4. In short, it runs like this:
as §3

For a further data set, the system named is MT4. Kind of data set: Cytotoxicity against human MT4 cells after 4 to 5 days by trypan blue dye exclusion method. The class given is cell-based.
For the next data set, the system named is Human orthopneumovirus. Kind of data set: Antiviral activity against Respiratory syncytial virus infected in human HeLa cells at 100 uM. The class given is functional, organism-based.
The target in data set [8] is Human immunodeficiency virus type 1 reverse transcriptase (Human immunodeficiency virus 1) (UniProt Q72547). Kind of data set: Activity at HIV reverse transcriptase.
Data set [9] deals with Human immunodeficiency virus 1. Kind of data set: Antiviral activity against HIV1 3B infected in human CEM cells assessed as reduction of virus-induced cytopathogenicity after 4 to 5 days by trypan blue dye exclusion method. The class given is functional, organism-based. As to conditions: Human immunodeficiency virus 1, 3B, CCRF-CEM.
A further data set concerns Feline coronavirus. Put plainly: Antiviral activity against Feline coronavirus infected in CRFK cells at 100 uM. The data set is classed as functional, organism-based.
Data set [10] in a line: as §2. The class given is cell-based, CCRF-CEM. As to conditions: human, CEM cells (CCRF-CEM). The essentials: as §1
Data set [11] concerns Human immunodeficiency virus 2. Put plainly: Antiviral activity against HIV2 ROD infected in human TK-deficient CEM cells assessed as reduction of virus-induced cytopathogenicity after 4 to 5 days by trypan blue dye exclusion method. The class given is functional, organism-based. As to conditions: Human immunodeficiency virus 2, ISOLATE ROD, CCRF-CEM.
Data set [12] in a line: Prodrug activation assessed as carboxypeptidase Y (unknown origin)-mediated drug metabolism after 13 hrs by 31P-NMR analysis. The data set is classed as ADME, Homo sapiens. The essentials: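 The substrate was dissolved in acetone-d6 and mixed with Trizma buffer (pH 7.6) for the carboxypeptidase Y incubation.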

Regarding `OC[C@H]1[C@H](O)CC[C@@H]1O`, the outcome (in the data set on Human alphaherpesvirus 1; with Human respirovirus 3; with Sindbis virus; in the data set with Human alphaherpesvirus 2; in the data set on Influenza A virus [1]; in data set [2]) was inactive. Also, the outcome (with Coxsackievirus; in data set [3]; in the data set with Felid alphaherpesvirus 1; in the data set with Vaccinia virus; in the data set on Influenza A virus [5]; with Punta Toro virus) was inactive. Further, the outcome (in the data set on Human orthopneumovirus; in data set [8]; in the data set on Feline coronavirus) was inactive. Further, the IC50 was 175 µM with HeLa, not below 250 µM in the data set on CCRF-CEM and 55 µM in the data set on L1210. For the same compound, the CC50 was more than 250 µM in the data set with CCRF-CEM and 90 µM with MT4. For the same compound, the EC50 is 7.5 µM in data set [4], 12 µM in [6], 6.7 µM in data set [7] and 3.8 µM in data set [9].
For `O=C(OCc1ccccc1)OC[C@H]1CC(O)C[C@@H]1OC(=O)OCc1ccccc1` (some centres not stated), in data set [10], the midpoint of cytotoxicity, the CC50 at 72 h, lay at 110 µM. Further, the EC50 in data set [6] and in data set [9] was more than 50 µM throughout.
In the case of `COC(=O)[C@H](C)NP(=O)(Oc1ccccc1)OC1C[C@H](CO)[C@@H](O)C1` (mixture of isomers), the EC50 is 250 µM in data set [11], more than 250 µM in data set [6] and more than 250 µM in data set [9]. In addition, the CC50 in the data set on CCRF-CEM was more than 250 µM.
On to `C[C@H](NP(=O)(Oc1cccc2ccccc12)OC1C[C@H](CO)[C@@H](O)C1)C(=O)OC1CCCCC1` (mixture of isomers), for which the results for the EC50 in data set [11], in data set [6] and in data set [9] were 50 µM, more than 50 µM and more than 50 µM, respectively. Moreover, the Stability result in [12] is “Stable”. The compound also came in with a CC50 in the data set on CCRF-CEM of more than 250 µM.
As to `CCCCCOC(=O)[C@H](C)NP(=O)(Oc1ccccc1)O[C@@H]1CC[C@H](O)[C@H]1CO` (some centres not stated), the IC50 in the data set with HeLa came out at 166 µM; in the data set with CCRF-CEM it was 106 µM; in the data set with L1210 it was 116 µM. Also, the EC50 in [4] is 145 µM; in data set [7], more than 250 µM. This compound registered a CC50 with MT4 of more than 250 µM.
Turning to `C[C@H](NP(=O)(Oc1ccccc1)OC1C[C@H](CO)[C@@H](O)C1)C(=O)OC(C)(C)C` (mixture of isomers), the results for the EC50 in data set [11], in data set [6] and in [9] were 250 µM, more than 250 µM and more than 250 µM, respectively. In the data set on CCRF-CEM, the CC50 was more than 250 µM.
With `C[C@H](NP(=O)(Oc1ccccc1)OC1C[C@H](CO)[C@@H](O)C1)C(=O)OC1CCCCC1` (mixture of isomers), the EC50 in [11] was 250 µM; in data set [6], more than 250 µM; in data set [9] it was more than 250 µM. In the data set with CCRF-CEM, this compound yielded a CC50 of more than 250 µM.
Turning to `C[C@H](NP(=O)(Oc1cccc2ccccc12)O[C@@H]1CC[C@H](O)[C@H]1CO)C(=O)OCC(C)(C)C` (some centres not stated), the figures for the IC50 in the data set with HeLa, with CCRF-CEM and in the data set with L1210 were 94 µM, 64 µM and 70 µM, respectively. Besides, the EC50 in [4] and in data set [7] was more than 50 µM throughout. This compound registered a CC50 with MT4 of 112 µM.
As to `O=C(OCc1ccccc1)OC[C@H]1[C@H](O)CC[C@@H]1OC(=O)OCc1ccccc1`, half-maximal cytotoxicity in [10] (CC50 at 72 h) was put at 94 µM. The EC50 in [6] turned out to be 5.4 µM; in [9], 2.1 µM. For the same compound, the outcome in data set [8] was inactive.
Regarding `OC[C@H]1CC(O)C[C@@H]1O` (some centres not stated), the CC50 in the data set with CCRF-CEM is more than 250 µM. In addition, the EC50 in [6] and in [9] was more than 250 µM throughout.
As to `COC(=O)[C@@H](NP(=O)(Oc1ccccc1)OC1C[C@H](CO)[C@@H](O)C1)C(C)C` (mixture of isomers), the EC50 in data set [11] was 250 µM; in data set [6], more than 250 µM; in data set [9], more than 250 µM. In the data set with CCRF-CEM, the CC50 is more than 250 µM.
